An excerpt weighted towards active compounds, which were near 4.1% of everything screened.
KCNK3 block = human KCNK3 channel inhibition, primary screen; O14649; CHO-KCNK3 thallium flux, FluxOR fluorescence; hits give low values; B-score at 10 µM; hit rate 0.84% among 340,000; AID 602410;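 active = B-score under library mean minus 4 SD, starting fluorescence ratio at most library mean plus 5 SD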;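 note: more negative B-score means stronger inhibition of thallium flux through KCNK3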
KCC2 mod = modulators of human KCC2 chloride dependent transport; Q9H2X9; KCC2 cells, thallium flux FluoZin-2 fluorescence; AID 1456; hit rate 2.2% among 190,000; B-score of Tl+ flux slope (higher = more flux/activation; lower = inhibition) at 10 µM;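 active = thallium flux slope and its plate-corrected score both differing from the plate sample mean at a set confidence after two filtering rounds, in either direction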;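 note: slope of fluorescence scaled to starting intensity during 10 to 20 s after thallium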
hERG rescue = shields human hERG channel from block by proarrhythmic agents; Q12809; CHO-hERG, FluxOR thallium flux, dofetilide IC70 present; activation (rescue from dofetilide block), less the hit threshold, % at 10 µM; hit rate 0.51% among 310,000; AID 1511;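 active = activation above the mean of controls blocked by dofetilide plus 5 SD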;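 note: thallium influx through hERG after potassium depolarization seen as dye fluorescence rise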
KCNQ1 act = potentiates or activates the human KCNQ1 potassium channel. CHO-K1 KCNQ1, thallium flux FluxOR fluorescence; hits give high values. B-score at 10 µM. hit rate 0.35% among 310,000. AID 2648;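 active = fluorescence ratio B-score, a plate-corrected score, at least three library SD, with initial intensity B-score within 5 SD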
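Medium – assay buffer, equal DMSO in all wells · Material – CHO-K1 cell line with stable KCNQ1 potassium channel expression · Signal – kinetic FluxOR thallium fluorescence, 10-s 1-Hz baseline, 110-s post-stimulus read · Compound – single concentration per compound, DMSO matched to controls · Schedule – 37 °C overnight plating, 90-min dark dye load, 20-min compound pretreatment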
KCNK9 inh = blocks the human KCNK9 two-pore domain potassium channel | Q9NPC2 | HEK293 KCNK9, FluxOR thallium flux fluorescence; hits give low values | B-score at 10 µM | hit rate 1.2% among 310,000 | AID 488922;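 active = ratio B-score over 3 SD below the library mean, with starting fluorescence within 5 SD of its mean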;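 note: negative B-score means less thallium flux so channel inhibition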
KCNQ1 block = inhibitors of human KCNQ1 potassium channel. hit rate 1.3% among 310,000. AID 2642. B-score at 10 µM. CHO-K1 KCNQ1, FluxOR thallium flux fluorescence; hits give high values. P51787;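 active = compounds whose thallium flux B-score, printed positive for inhibition, exceeds three library SD while starting fluorescence stays within three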;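 note: channel opened by potassium depolarization with thallium stimulus after 20 min compound exposure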
Each line names hits and unclear results; the compound was inactive in the other large screens.

Cc1ccc2nc(C3CCN(S(=O)(=O)c4ccc5ccccc5c4)CC3)[nH]c2c1	KCNQ1 act 8 (no result: KCC2 mod)
Nc1nc(SCc2ccccn2)c2ncn(C3OC(CO)C(O)C3O)c2n1 (stereo not given)	none (no result: KCC2 mod, hERG rescue, KCNQ1 act, KCNK9 inh, KCNQ1 block)
O=C(NCc1ccncc1)c1cc(-c2ccc(Cl)cc2)oc1C(F)(F)F	none
CC(C)CC(=O)NC(=S)Nc1nc(-c2ccccc2)cs1	KCNQ1 act 9
CCc1cc(C(=O)N2CCCC(CCC(=O)N3CCN(c4ccccn4)CC3)C2)no1 (stereo not given)	none
CCCCC1CCC(C(=O)N(CC(C)C)c2c(N)n(Cc3ccccc3)c(=O)[nH]c2=O)CC1 (stereo not given)	none (no result: KCNK3 block, KCC2 mod)
CN(C)C(CNC(=O)c1ccc(C2SCCS2)cc1)c1ccccc1 (stereo not given)	none (no result: KCC2 mod)
Cc1cccc(NC(=O)CSc2nc3ccccc3nc2N2CCCC2)c1	none (no result: KCC2 mod)
O=c1c2ccccc2c(C=NCc2ccccn2)c(O)n1-c1ccccc1Cl	hERG rescue 8.0
CCCCc1nnc(NC(=O)c2ccc3c(=O)n4c(nc3c2)CCC4)s1	none (no result: KCC2 mod)
CCNc1ccc(Br)cc(C(=O)/C=C/c2c(Cl)cccc2Cl)c1=O	KCNK3 block -9, KCNQ1 block 6 (no result: KCC2 mod)
CCOc1ccc(N2Nc3n[nH]c(N)c3N2)cc1	hERG rescue 37
